Screens: PubChem, Sanford-Burnham Center for Chemical Genomics
Shown are actives, neighbours in structure and some others; about 1.5% of the full set was active somewhere.
CCR6 antagonist = CCR6 receptor antagonists, primary screen, cell-based, CHO-K1, luminescence, beta-arrestin, uHTS; C-C chemokine receptor type 6 (Homo sapiens), P51684; CHO-K1 CCR6 PathHunter beta-arrestin, CCL20-stimulated; inhibition, % at 20 µM; 0.49% of 340,000 active;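 active means compounds whose inhibition of the agonist-driven luminescence signal at 20 µM reaches about 50%, limit read from the data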;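 further: cells stimulated with CCL20 at 14 nM final; plate controls were DMSO with CCL20 for no effect and DMSO without agonist for full effect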
APJ agonist = agonists of human apelin receptor APJ, primary screen, CHO-K1 cells, PathHunter beta-arrestin, luminescence. 0% DMSO wells, 100% apelin. activation, % at 20 µM. P35414. AID 2520, 2010. 0.11% of 330,000 active;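 active means activation more than six SD over the plate average, tested at 20 µM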;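 further: 0% = DMSO alone and 100% = apelin-13 at 10 nM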
Target sequence (P35414 whole entry, looked up): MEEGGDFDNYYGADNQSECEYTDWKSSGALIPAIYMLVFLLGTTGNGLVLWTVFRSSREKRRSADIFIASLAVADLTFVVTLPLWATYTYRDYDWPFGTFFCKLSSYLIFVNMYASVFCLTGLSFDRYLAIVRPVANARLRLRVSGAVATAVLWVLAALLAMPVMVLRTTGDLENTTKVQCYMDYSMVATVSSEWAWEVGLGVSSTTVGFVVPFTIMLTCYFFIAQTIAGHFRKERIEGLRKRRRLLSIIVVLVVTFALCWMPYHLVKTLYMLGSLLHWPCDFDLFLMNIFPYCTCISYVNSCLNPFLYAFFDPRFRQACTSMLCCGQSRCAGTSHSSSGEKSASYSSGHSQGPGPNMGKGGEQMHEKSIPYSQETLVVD
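Assay system: CHO-K1 APJ beta-arrestin complementation cell line / Compound: single test compound dose, 20 µM final, 1% DMSO / Times: overnight seeding, 90 min compound at 25 °C, 1 h detection / Technique: beta-gal luminescence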
CXCR6 block = CXCR6 receptor inhibitors, primary screen, cell-based, beta-arrestin, luminescence, CHO-K1 PathHunter, 1536-well; AID 602244, 2012; 0.36% of 360,000 active; inhibition, % at 20 µM; in the data active means inhibition above about 34%, passing the limit was not always enough;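 further: antagonist mode with CXCL16 agonist at 10 nM final; 0% = 10 nM CXCL16 with DMSO and 100% = unstimulated wells without agonist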
APJ antag = antagonists of human apelin receptor APJ, primary screen, CHO-K1 cells, beta-arrestin complementation, luminescence; P35414; inhibition, % at 20 µM; 0.32% of 330,000 active; AID 2521, 2010;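 active means inhibition above about 40% at 20 µM, limit read from the data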;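 further: cells challenged with 10 nM apelin-13 agonist together with compound; plate controls were apelin-13 plus DMSO wells for no effect and DMSO wells lacking apelin-13 for full effect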
EBI2 antag = EBI2 receptor antagonists, beta-arrestin recruitment, primary screen, cell-based, luminescence, 7a,25-OHC stimulation, uHTS; G-protein coupled receptor 183 (Homo sapiens), P32249; AID 651636, 2012; 0.81% of 360,000 active; 7a,25-OHC stimulated; inhibition, % at 5 µM; in the data active means inhibition above about 38%;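 further: enzyme fragment complementation signal reports receptor beta-arrestin coupling in cells; 0% = agonist plus DMSO wells and 100% = wells without agonist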
Numbers without * were called inactive; . = not tested or not shown; ! = not active in a repeat.

SMILES | CCR6 antagonist | APJ agonist | CXCR6 block | APJ antag | EBI2 antag
Cc1cc(C(=O)Nc2ccccc2C(=O)O)c(C)o1 | 3 | 1 | 1 | 1 | -2
CCCN(CCC)C(=O)c1cc([N+](=O)[O-])cc2c1-c1ccc([N+](=O)[O-])cc1C2=C(C#N)C#N | 66* | 5 | . | 11 | .
CC(=O)Nc1c2c(nn1-c1ccc(F)cc1)CSC2 | 8 | -3 | -2 | -4 | -1
CC1=NN(c2ccccc2)C(=O)/C1=C/C=C/c1ccc(N(C)C)cc1 | 89* | . | 71* | . | 56*
O=C1C=CC(=O)N1c1cccc(-c2ccccc2)c1 | 76* | 2 | 72* | -2 | 7
O=C(/C=C/c1ccco1)N1CCN(S(=O)(=O)c2ccccc2)CC1 | 3 | -3 | 6 | -6 | 9
O=C(Cn1ncc(Cl)c(Cl)c1=O)N1CCc2ccccc21 | 17 | . | 17 | . | 43*
CC/C(=C\C1CCCCC1)C(NP(=O)(c1ccccc1)c1ccccc1)c1ccccc1 (stereo unspecified) | 35 | -2 | 44* | 21 | -22
O=C(NC1CC1)C1CC(=O)N(c2cccc(Cl)c2Cl)C1 (stereo unspecified) | -4 | -2 | 4 | 14 | -19
O=C(O)CCN1C(=O)/C(=C\c2ccc(-c3nc4ccccc4s3)o2)SC1=S | 53* | -2 | 38 | 3 | 27
C=CCN1C(=O)/C(=C/c2ccc(OC(C)=O)c(OCC)c2[N+](=O)[O-])SC1=S | 54* | . | 42* | . | -18
COc1ccc(-c2cc(C3CCN(c4ccc(C(C)=O)cc4[N+](=O)[O-])CC3)[nH]n2)cc1 | 18 | 0 | 14 | 7 | 9
O=C(NC(=S)N1CCN(c2ccc(Cl)cc2[N+](=O)[O-])CC1)c1ccco1 | 17 | -6 | 21 | 14 | -16
COc1cc2c(cc1OC)C(c1ccc(-c3ccc(Cl)c(Cl)c3)o1)=NCC2 | 10 | -1 | -9 | 8 | 66*
COc1ccc(NC(=S)N(Cc2ccc(N(C)C)cc2)Cc2ccco2)cc1 | 11 | -6 | -10 | 0 | 24
O=C(/C=C/c1cccs1)c1ccc([N+](=O)[O-])cc1 | 2 | 2 | -28 | -26 | 1
Cc1ccc(OCC(=O)N2CCN(c3ccc([N+](=O)[O-])c(N4CCOCC4)c3)CC2)cc1 | 14 | -8 | 4 | 5 | 56*
COC1=C/C(=C/c2c(O)c(C#N)c3ccccn23)C=CC1=O | 56* | -4 | 32 | 33 | -11
COc1ccc(-c2cc(C(=O)N3CCN(C(=O)c4ccccc4F)CC3)[nH]n2)cc1 | -3 | -8 | 1 | 11 | 32
CSCCCNC(=S)N(C)CC(=O)Nc1ccc(C)cc1 | -4 | -5 | 4 | 11 | 1
Cc1ccc(-c2cnc3c(c2)C(=O)N([C@H](C)CO)C[C@H](C)[C@@H](CN(C)Cc2ccccc2F)O3)cc1 | . | . | 3 | . | 6
O=C1/C(=C\c2ccc(O)cc2)SC(=S)N1/N=C/c1ccc(O)cc1 | 66* | -7 | 47* | 30 | 11
N#C/C(=C\c1cccc([N+](=O)[O-])c1)C(=O)NCc1cccnc1 | 3 | 4 | -5 | -35 | -12
O=C(NC(=S)N1CCN(c2ccc(Cl)cc2[N+](=O)[O-])CC1)c1cccs1 | . | . | 43* | . | -5
O=C(c1ccc(-n2cncn2)c([N+](=O)[O-])c1)N1CCN(S(=O)(=O)c2ccccc2Br)CC1 | -4 | 5 | -14 | -20 | 14
SMILES | CCR6 antagonist | APJ agonist | CXCR6 block | APJ antag | EBI2 antag
CCCCOC(=O)CSc1nc(N)c(C#N)c(-c2ccc(OCC)cc2)c1C#N | 8 | 0 | 8 | 3 | 21
COc1ccc(/C=C(\NC(=O)c2ccccc2)C(=O)NCc2ccco2)cc1OC | 5 | -4 | 10 | 22 | 2
Cc1cc(N2CCOCC2)ccc1/C=C\[N+](=O)[O-] | 56* | 6 | 32 | 24 | 17
CCOC(=O)/C(=C\c1ccc(OC(F)F)cc1)C1=Nn2c(nnc2-c2ccc(Cl)cc2)SC1 | 22 | . | 18 | . | 54*
Cc1ccc(S(=O)(=O)N2CCOCC2)cc1NC(=O)CSc1nnc(NC2CC2)s1 | 15 | -3 | 6 | 0 | -4
COc1cc(N=Nc2ccc3ccccc3c2)ccc1O | 51* | -6 | 33 | 22 | 20
Cc1nc2scc(-c3ccccc3)c2c(=O)n1N=C1C=CC(=O)C=C1 | 99* | -1 | . | -1 | .
O=C1c2cc(CO)cc(O)c2C(=O)c2c(O[C@@H]3OC(CO)[C@@H](O)[C@@H](O)[C@@H]3O)cccc21 (stereo partly specified) | -5 | -4 | -2 | -176 | -22
CC1=NOC(=O)/C1=C\c1ccc(-c2ccc(Br)cc2)o1 | 76* | . | 41* | . | 4
CCC(=O)n1nc(-c2ccc(Cl)cc2)nc1SC | 7 | -4 | -16 | -8 | 9
O=C(O)c1cc(O)c2c(c1)[C@H]([C@H]1c3cc(C(=O)O)cc(O)c3C(=O)c3c(O[C@@H]4O[C@H](CO)[C@@H](O)[C@H](O)[C@H]4O)cccc31)c1cccc(OC3O[C@H](CO)[C@@H](O)[C@H](O)[C@H]3O)c1C2=O (stereo partly specified) | 88* | 12 | 3 | 11 | -11
CSc1nnc2c3cc(F)ccc3n(Cc3ccccc3)c2n1 | -8 | -1 | 0 | 23 | -1
CCN(CC)c1ccc2cc(C(=O)NNC(=O)c3ccc(S(=O)(=O)N4CCCCC4)cc3)c(=O)oc2c1 | 69* | . | 19 | . | 2
CCOc1ccc(-c2nc(N)ncc2-c2ccccc2)c(O)c1 | 3 | -2 | 6 | -6 | 39
Nc1nn(S(=O)(=O)c2ccccc2)cc1-c1ccc([N+](=O)[O-])cc1 | 12 | 9.9* | -11 | -63 | -17
COc1ccc(C(=O)N2CCCC2)cc1 | -3 | -1 | -3 | -11 | -6
Cc1ccc(S(=O)(=O)N2C(=O)CCC2C(=O)O/N=C(\N)c2ccccc2)cc1 (stereo unspecified) | -6 | 12 | -3 | -37 | 5
CCCCOc1ccc(Cl)cc1Nc1nc(NCCO)nc(N2CCCC2)n1 | 4 | 1 | -1 | 3 | 23
CC(C)(C)C(=O)NC(=S)NNC(=O)C(c1ccccc1)c1ccccc1 | 79* | -5 | 72* | 23 | -1
CC(=O)c1ccc(NC(=O)CS(=O)(=O)c2cn(CC(=O)N3CCOCC3)c3ccccc23)cc1 | 7 | -2 | -11 | 7 | -4
Cc1ccc(C(=C2C3C=CC2C2C(=O)NC(=O)C32)c2ccc(C)cc2)cc1 (stereo unspecified) | 54* | -2 | -5 | 7 | 9
Cc1ccc(OCC(=O)Nc2ccc(N3CCOCC3)cc2)cc1 | 4 | 4 | -5 | -5 | 11
CCc1ccc(S(=O)(=O)NCc2csc(C)n2)cc1 | 6 | 1 | -3 | -7 | 0
Cc1cc(N(CCO)CCO)ccc1N=Nc1cc(F)ccc1F | 44 | -9 | 30 | 61* | 15
COC(=O)[C@@]12C[C@@H](CC(=O)N3CCSCC3)C(=O)N(Cc3ccc4c(c3)OCO4)C1=CCC(C)(C)C2 | . | . | . | . | 2
C[C@@H]1CN([C@@H](C)CO)S(=O)(=O)c2ccc(Br)cc2O[C@H]1CN(C)Cc1ccccn1 | . | . | 10 | . | 6
